Measurements taken from ChEMBL document CHEMBL3822425, “Isatin Derived Spirocyclic Analogues with α-Methylene-γ-butyrolactone as Anticancer Agents: A Structure-Activity Relationship Study” (J Med Chem, 2016).
Activity calls are given as the source filed them. The calls are words filed in the database; no cut-off is given here.

Legend:
A2780 [1] = test: Cytotoxicity against human A2780 cells assessed as cell growth inhibition after 3 days by presto blue dye based plate reader method; format: functional; details: A2780, 72 h
How it was run: (§1)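 Cells in DMEM high glucose/10% FBS (A2780 in RPMI/10% FBS), 4,000 per well, overnight, then 40 to 0.039 µM or vehicle, 24, 48, 72 h at 37°C, 5% CO2; PrestoBlue 15 min, fluorescence 560ex/590em; growth as 100×[(T−Tz)/(C−Tz)] per NCI algorithm.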

A2780 [2] = test: Potency index, ratio of parthenolide EC50 to compound EC50 for cell growth inhibition of human A2780 cells; format: functional
A2780 [3] = test: Potency index, ratio of ibrutinib EC50 to compound EC50 for cell growth inhibition of human A2780 cells; format: functional
HeLa [4] = test: Cytotoxicity against human HeLa cells expressing GFP assessed as cell growth inhibition after 3 days by presto blue dye based plate reader method; format: functional; details: 72 h; how it was run: as §1
[5] = Cytotoxicity against human MIAPaCa2 cells assessed as cell growth inhibition after 3 days by presto blue dye based plate reader method; format: functional; details: MIA PaCa-2, 72 h; how it was run: as §1
SW480 [6] = test: Cytotoxicity against human SW480 cells assessed as cell growth inhibition after 3 days by presto blue dye based plate reader method; format: functional; details: SW480, 72 h
HeLa [7] = test: Potency index, ratio of parthenolide IC50 to compound IC50 for cell growth inhibition of human HeLa cells; format: functional
MIA PaCa-2 [8] = test: Potency index, ratio of parthenolide IC50 to compound IC50 for cell growth inhibition of human MIAPaCa2 cells; format: functional
SW480 [9] = test: Potency index, ratio of parthenolide IC50 to compound IC50 for cell growth inhibition of human SW480 cells; format: functional
HeLa [10] = test: Potency index, ratio of ibrutinib IC50 to compound IC50 for cell growth inhibition of human HeLa cells; format: functional
MIA PaCa-2 [11] = test: Potency index, ratio of ibrutinib IC50 to compound IC50 for cell growth inhibition of human MIAPaCa2 cells; format: functional
SW480 [12] = test: Potency index, ratio of ibrutinib IC50 to compound IC50 for cell growth inhibition of human SW480 cells; format: functional
HeLa [13] = test: Induction of apoptosis in human HeLa cells assessed as PARP cleavage after 24 to 48 hrs by Western blot analysis; format: functional, cell-based
How it was run: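 Cells collected with media and trypsinized pellet combined, lysed in RIPA buffer (pH 8.0), 4-20% SDS-PAGE, Western blot with anti-PARP to detect cleavage; HeLa timepoint 48 h.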

A549 [14] = test: Inhibition of TNFalpha-induced IKKbeta-mediated NF-kappaB activity in human A549 cells at 10 uM after 2 hrs followed by TNFalpha addition for 7 hrs by ONE-Glo Luciferase reporter based luminescence assay; format: cell-based
How it was run: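 A549 luciferase cells grown 5 passages without TNFα then 2 passages with or without 5 ng/mL TNFα; 50,000 per well overnight; 10 µM compound 2 h; then 20 ng/mL TNFα 7 h; PrestoBlue 10 min (560ex/590em) viability; ONE-Glo 10 min, luminescence 1000 ms.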

A549 [15] = test: Inhibition of TNFalpha-induced IKKbeta-mediated NF-kappaB activity in human A549 cells at 10 uM after 2 hrs followed by TNFalpha addition for 3 hrs by ONE-Glo Luciferase reporter based luminescence assay; format: cell-based
[16] = Inhibition of TNFalpha-induced IKKbeta-mediated NF-kappaB activity in human A549 cells after 2 hrs followed by TNFalpha addition for 3 hrs by ONE-Glo Luciferase reporter based luminescence assay; format: cell-based
How it was run: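 A549 NF-κB luciferase cells (hygromycin B-maintained), 50,000 per well overnight; compound 2 h, then 20 ng/mL TNFα 3 h; alamarBlue 3 h as seeding/viability control; ONE-Glo added, 10 min room temperature, luminescence at 1000 ms.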

serum albumin = serum albumin (Homo sapiens, UniProt P02768); test: Binding affinity to human serum albumin assessed as half life by HPLC analysis; format: ADME
Chain of serum albumin (P02768 whole entry): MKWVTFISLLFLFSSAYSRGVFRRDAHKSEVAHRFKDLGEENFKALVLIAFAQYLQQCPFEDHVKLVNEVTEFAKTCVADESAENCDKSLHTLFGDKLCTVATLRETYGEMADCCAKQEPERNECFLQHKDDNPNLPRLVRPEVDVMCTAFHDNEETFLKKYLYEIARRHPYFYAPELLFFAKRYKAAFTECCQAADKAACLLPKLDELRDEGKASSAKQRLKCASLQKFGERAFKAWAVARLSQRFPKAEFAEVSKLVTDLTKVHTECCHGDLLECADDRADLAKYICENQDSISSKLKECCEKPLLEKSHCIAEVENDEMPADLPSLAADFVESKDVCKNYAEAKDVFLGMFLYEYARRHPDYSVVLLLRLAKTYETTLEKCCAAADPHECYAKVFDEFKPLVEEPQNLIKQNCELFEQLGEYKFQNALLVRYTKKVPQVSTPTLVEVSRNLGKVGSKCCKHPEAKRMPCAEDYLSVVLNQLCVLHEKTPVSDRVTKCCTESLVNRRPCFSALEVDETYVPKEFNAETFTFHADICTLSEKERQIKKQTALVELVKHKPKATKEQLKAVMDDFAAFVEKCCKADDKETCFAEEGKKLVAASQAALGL

[17] = biological target: T1, Inhibitor of nuclear factor kappa-B kinase subunit beta (Homo sapiens) (UniProt O14920); test: Inhibition of IKKbeta in human MDA-MB-231 cells assessed as reduction in IkappaBalpha phosphorylation by Western blot analysis; format: cell-based
T1 sequence (whole entry): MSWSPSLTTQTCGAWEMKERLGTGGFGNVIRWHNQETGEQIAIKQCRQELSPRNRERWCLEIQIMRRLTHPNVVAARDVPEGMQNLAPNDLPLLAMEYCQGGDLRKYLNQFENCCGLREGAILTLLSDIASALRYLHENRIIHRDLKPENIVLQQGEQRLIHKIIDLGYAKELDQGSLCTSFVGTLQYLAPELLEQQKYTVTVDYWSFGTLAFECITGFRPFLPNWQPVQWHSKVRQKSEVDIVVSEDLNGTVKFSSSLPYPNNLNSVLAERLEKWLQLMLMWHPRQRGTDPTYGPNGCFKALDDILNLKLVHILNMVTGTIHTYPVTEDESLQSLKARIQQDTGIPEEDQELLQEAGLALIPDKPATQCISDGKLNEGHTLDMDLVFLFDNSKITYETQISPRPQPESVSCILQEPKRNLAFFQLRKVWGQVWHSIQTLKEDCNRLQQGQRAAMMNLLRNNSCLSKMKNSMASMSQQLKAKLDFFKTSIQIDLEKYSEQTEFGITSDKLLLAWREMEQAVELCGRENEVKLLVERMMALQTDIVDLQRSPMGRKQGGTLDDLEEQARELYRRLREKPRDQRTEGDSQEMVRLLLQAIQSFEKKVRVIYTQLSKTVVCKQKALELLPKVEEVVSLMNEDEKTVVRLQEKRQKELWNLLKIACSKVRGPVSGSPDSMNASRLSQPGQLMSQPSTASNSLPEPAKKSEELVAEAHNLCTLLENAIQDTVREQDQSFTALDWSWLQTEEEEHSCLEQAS
How it was run: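 MDA-MB-231 cytoplasmic fractions: swelling 30 min on ice in HEPES/KCl/EDTA/DTT buffer with inhibitors, 1.25% NP-40, centrifuged; lysates on 4-20% gels, PVDF, anti-phospho-IκBα and anti-IκBα, tubulin or GAPDH loading control, ECL detection.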

[18] = biological target: T1, Inhibitor of nuclear factor kappa-B kinase subunit beta (Homo sapiens); test: Inhibition of IKKbeta in human MIAPaCa2 cells assessed as reduction in IkappaBalpha phosphorylation at 10 to 20 uM by Western blot analysis; format: cell-based; details: MIA PaCa-2
MDA-MB-231 [19] = test: Cytotoxicity against human MDA-MB-231 cells assessed as cell growth inhibition after 3 days by presto blue dye based plate reader method; format: functional; how it was run: as §1
MDA-MB-231 [20] = test: Cytotoxicity against human MDA-MB-231 cells assessed as cell growth inhibition at 0.039 to 40 uM by presto blue dye based plate reader method; format: functional; details: TDE = time-dependent effect
HeLa [21] = test: Anticlonogenic activity against human HeLa cells assessed as inhibition of colony formation after 2 to 7 days by crystal violet staining; format: functional, cell-based
How it was run: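 HeLa cells seeded at 500-1000 per well, grown 24 h, drug-treated 48 h at 37°C (DMSO control), then fresh medium for 7 days; methanol fixed 15 min, 0.1% crystal violet 30 min at room temperature, colonies over 50 cells counted.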

SK-OV-3 [22] = test: Induction of apoptosis in human SKOV3 cells assessed as caspase 3/7 activation after 24 hrs in presence of cisplatin by Caspase Glo-3/7 luminescence assay; format: functional, cell-based
How it was run: (§2)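 SKOV3 at 3,000 cells per well, overnight; compound 24 h; alamarBlue 3 h with fluorescence 560ex/590em as viability read; Caspase-Glo 3/7 reagent, shaken 30 s, 1 h room temperature, luminescence at 1000 ms integration.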

A2780 [23] = test: Potentiation of cisplatin-induced growth inhibition of human A2780 cells assessed as combination index at 1 to 10 uM after 3 days; format: functional
How it was run: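 Combination index values derived from median effect plots and dose-effect curves of combined treatments.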

A2780 [24] = test: Anticancer activity against human A2780 cells xenografted in nude C57B6 mouse orthotopic model of ovarian cancer assessed as tumor growth inhibition administered ip 5 days a week for 4 weeks; format: functional
How it was run: (§3)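 Nude mice injected with 2 million A2780 ovarian cancer cells; treatment began day 3 (7 groups). Arms: vehicle, 1, 2.5 or 5 mg/kg given 5 days/week to day 30; cisplatin 2 or 4 mg/kg on days 5, 9, 14, 21; or 2.5 mg/kg plus 2 mg/kg cisplatin. Day 30: mice sacrificed, tumors removed and weighed.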

A2780 [25] = test: Anticancer activity against human A2780 cells xenografted in nude C57B6 mouse orthotopic model of ovarian cancer assessed as tumor growth inhibition at 5 mg/kg administered ip 5 days a week for 4 weeks; format: functional; details: read-out: TGI; how it was run: as §3
Mus musculus [26] = test: Toxicity in nude C57B6 mouse orthotopic model of ovarian cancer xenografted with human A2780 cells assessed overt toxicity at 1 to 5 mg/kg administered ip 5 days a week for 4 weeks; format: organism-based; details: in vivo
A2780 [27] = test: Anticancer activity against human A2780 cells xenografted in nude C57B6 mouse orthotopic model of ovarian cancer assessed as tumor growth inhibition at 2.5 mg/kg administered ip 5 days a week for 4 weeks; format: functional; details: read-out: TGI; how it was run: as §3
A2780 [28] = test: Anticancer activity against human A2780 cells xenografted in nude C57B6 mouse orthotopic model of ovarian cancer assessed as tumor growth inhibition at 2.5 mg/kg administered ip 5 days a week for 4 weeks in presence of 2 mg/kg of cisplatin; format: functional; how it was run: as §3
Mus musculus [29] = test: Downregulation of NF-kappaB p65 in human A2780 cells xenografted in nude C57B6 mouse by immunohistochemistry method; format: functional, organism-based
How it was run: (§4)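 A2780 tumors from the day-30 nude-mouse study: H&E staining to locate tumor areas, cores punched into a tissue microarray, sections stained with rabbit anti-p65 or anti-Mcl-1 via polymer detection, scored 0-3 by percentage of positive cells (3 = ≥67% positive).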

Mus musculus [30] = test: Downregulation of Mcl-1 in human A2780 cells xenografted in nude C57B6 mouse by immunohistochemistry method; format: functional, organism-based; how it was run: as §4
Mus musculus [31] = test: Downregulation of NF-kappaB p65 in human A2780 cells xenografted in nude C57B6 mouse in presence of cisplatin by […]; format: functional, organism-based
Mus musculus [32] = test: Downregulation of Mcl-1 in human A2780 cells xenografted in nude C57B6 mouse in presence of cisplatin by […]; format: functional, organism-based
SK-OV-3 [33] = test: Induction of apoptosis in human SKOV3 cells assessed as caspase 3/7 activation after 24 hrs in absence of cisplatin by Caspase Glo-3/7 luminescence assay; format: functional, cell-based; how it was run: as §2

## C=C1CC2(OC1=O)C(=O)Nc1c(C)ccc(C)c12 (configuration not stated)
A2780 [1]
  EC50: 1000 nM
A2780 [2]
  Ratio EC50: 13
A2780 [3]
  Ratio EC50: 20
HeLa [4]
  IC50: 3200 nM
[5]
  IC50: 900 nM
SW480 [6]
  IC50: 1200 nM
HeLa [7]
  Ratio IC50: 2
MIA PaCa-2 [8]
  Ratio IC50: 2
SW480 [9]
  Ratio IC50: 2
HeLa [10]
  Ratio IC50: 5
MIA PaCa-2 [11]
  Ratio IC50: 5
SW480 [12]
  Ratio IC50: 5

## C=C1CC2(OC1=O)C(=O)Nc1ccccc12 (configuration not stated)
HeLa [13]
  Activity: Active
A549 [14]
  inhibition: 75%
A549 [15]
  inhibition: > 70%
[16]
  IC50: 4000 nM
Serum albumin
  half-life: 4.83 h
[17]
  inhibition: Active
[18]
  inhibition: Active
MDA-MB-231 [19]
  growth inhibition (GI): Dose-dependent effect
MDA-MB-231 [20]
  growth inhibition (GI): tde
HeLa [21]
  inhibition: Dose-dependent effect
SK-OV-3 [22]
  Activity: Active
A2780 [23]
  CI: <1
A2780 [24]
  TGI: 10%
  inhibition: Dose-dependent effect
A2780 [25]
  inhibition in vivo at 5 mg/kg: 40%
Mus musculus [26]
  Activity: Non-toxic
A2780 [27]
  inhibition in vivo at 2.5 mg/kg: 21%
A2780 [28]
  TGI: 65%
Mus musculus [29]
  Activity: Active
Mus musculus [30]
  Activity: Active
Mus musculus [31]
  Activity: Active
Mus musculus [32]
  Activity: Active
A2780 [1]
  EC50: 2300 nM
A2780 [2]
  Ratio EC50: 4
SK-OV-3 [33]
  Activity: Active
